mIAP block: blocks mouse intestinal alkaline phosphatase; purified mouse IAP, CDP-Star luminescence, 30 min; inhibition, % at 10 µM; 330,000 compounds, 0.2% hits;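 active = inhibition of at least 40% at 10 µM in the primary screen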;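 also: plate controls were DMSO with enzyme for no effect and no enzyme wells for full effect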
hIAP activ: human IAP activation; purified human IAP, CDP-Star luminescence, 30 min; stronger effect = higher value; 1 = vehicle-only enzyme, 0 = enzyme-free background; 330,000 compounds, 0.16% hits; activation factor at 10 µM; P09923;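 active = activation factor of the enzyme at least 2-fold when tested at 20 µM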
Target sequence (P09923 whole entry, looked up): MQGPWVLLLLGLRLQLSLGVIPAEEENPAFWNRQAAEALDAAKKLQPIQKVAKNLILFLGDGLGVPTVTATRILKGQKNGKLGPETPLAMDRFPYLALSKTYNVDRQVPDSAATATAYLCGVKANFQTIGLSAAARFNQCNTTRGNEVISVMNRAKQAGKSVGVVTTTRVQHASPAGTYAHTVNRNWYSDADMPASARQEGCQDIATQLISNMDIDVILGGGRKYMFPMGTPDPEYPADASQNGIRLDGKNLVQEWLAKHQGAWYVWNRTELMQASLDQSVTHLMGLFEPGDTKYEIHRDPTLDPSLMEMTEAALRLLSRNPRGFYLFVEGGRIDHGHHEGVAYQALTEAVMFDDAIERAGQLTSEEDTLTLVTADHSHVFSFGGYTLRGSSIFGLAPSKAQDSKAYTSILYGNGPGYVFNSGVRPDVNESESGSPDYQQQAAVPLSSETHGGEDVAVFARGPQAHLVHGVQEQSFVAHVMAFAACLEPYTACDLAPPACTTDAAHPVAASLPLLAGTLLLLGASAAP
mIAP act: increases mouse intestinal alkaline phosphatase activity; 330,000 compounds, 0.24% hits; activation factor at 10 µM; muIAP, CDP-Star luminescence, 30 min; stronger effect = higher value; 1 = vehicle-only enzyme signal, 0 = enzyme-free wells;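 active = activation factor of at least 2 at 20 µM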
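Assay system: mouse IAP enzyme / Compound: DMSO-dissolved test compounds / Timing: 30 min, room temperature / Measured by: luminescence from enzymatic CDP-Star hydrolysis / Control set: DMSO-only wells, enzyme-free buffer wells as negative control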
bIAP activator: increases bovine intestinal alkaline phosphatase activity | purified bovine IAP, CDP-star luminescence, 30 min; stronger effect = higher value; fold of DMSO-control signal, blank-subtracted | AID 1016 | activation factor at 20 µM | 200,000 compounds, 0.17% hits;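 active = activation factor of 2 or more at 20 µM, a signal rise over negative controls twice the positive control's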
bIAP inhibitor: blocks bovine intestinal alkaline phosphatase activity; purified bovine IAP, CDP-star luminescence, 30 min; inhibition, % at 20 µM; 190,000 tested, under 10 active; AID 1019;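 active = over 50% inhibition of intestinal alkaline phosphatase at 20 µM in the single-dose screen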
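System: Purified bovine intestinal alkaline phosphatase (IAP) enzyme | Input: IAP diluted 1/65,000,000 in the well | Also added: CDP-star chemiluminescent phosphatase substrate, 30 µM final | Dosing: 20 µM single dose | Times: Enzyme reaction for 30 min at room temperature | Detection: Luminescence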
hIAP inh: blocks human intestinal alkaline phosphatase; P09923; purified IAP, CDP-Star luminescence, 30 min; inhibition, % at 10 µM; 330,000 compounds, 0.12% hits; AID 2544;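 active = inhibition reaching a set limit with compound at 10 µM in the primary screen, cut at about 35% in these data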;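 also: plate controls were DMSO wells with enzyme for no effect and no-enzyme buffer wells for full effect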
Numbers without * were called inactive; i = inactive; . = no result shown. A selection: hits, their analogues and other compounds. The true share with any hit is near 0.72%.

SMILES	mIAP block	hIAP activ	mIAP act	bIAP activator	bIAP inhibitor	hIAP inh
COc1ccc(-c2nn(CCC(=O)O)cc2/C=N/NC(N)=S)cc1	2.9	1	0.971	.	.	-0.1
CCOc1cc(/C=C2/SC(=S)N(Cc3ccccc3)C2=O)ccc1O	28.3	1.1	0.717	.	.	-9.9
CCCCCCc1ccc(N2C[C@H](CCCCC)[C@@H](CC(=O)NCc3ccc(OC)cc3)C2=O)cc1	-125.5	0.947	2.25*	.	.	5.3
COc1cccc(OCCNC(=O)Nc2cc(F)c(F)cc2Cl)c1	-132.9	1.13	2.33*	1.1	-9.5	-13.4
COc1ccc(-c2nn(-c3ccccc3)cc2C(=O)NCCCn2ccnc2)cc1	-46.2	0.914	1.46	2.3*	-125.2	8.6
COc1ccc(NC(=S)NCc2ccc3c(c2)OCO3)cc1	-5.5	0.949	1.05	0.7	26.6	5.1
COC(=O)C1=C(C)NC(=O)NC1c1ccc(N2CCC(c3ccccc3)=N2)cc1 (configuration not stated)	-119.0	1.21	2.19*	1	-2.0	-20.8
CC1(C)OC(c2ccccc2)=C/C(=C/C=C2C(=O)c3ccccc3C2=O)O1	22.9	0.509	0.771	0.7	27.4	49.1*
O=C(Oc1cc(=O)oc2ccccc12)c1cccnc1Cl	11.3	0.848	0.887	2.4*	-142.6	15.2
Cc1ccc(OCc2cc(C(=O)NC3CCCCC3)no2)cn1	-6.0	1.17	1.06	.	.	-17.3
c1ccc(Cn2c(CNc3nc4ccccc4n3CCN3CCCCC3)nc3ccccc32)cc1	-59.2	1.93	1.59	0.9	10.7	-92.8
c1ccc(N2N=C(c3cccs3)CC2c2ccco2)cc1 (configuration not stated)	-108.2	0.82	2.08*	1.1	-13.6	18.0
COc1ccc(-n2cc(CNCCc3cnc[nH]3)c(-c3cccc(F)c3)n2)cc1	-1.7	1.37	1.02	2.9*	-190.4	-36.6
Cc1cc(C)cc(NC(=O)Cn2nnc(C(=O)NCc3ccc(F)cc3)c2N)c1	-9.5	1.03	1.09	.	.	-3.5
Cc1cccc(NC(=S)NNC(=S)NCc2ccccc2)c1	6.4	1.21	0.936	0.9	7.4	-20.7
Cc1ccc(CNC(=O)Nc2ccc3c(c2)N(C)C(=O)CS3)cc1	-107.2	0.914	2.07*	0.8	16.9	8.6
O=C(NNC(=O)c1ccccc1O)c1ccc(Cl)c(S(=O)(=O)N2CCc3ccccc32)c1	28.3	1.98	0.717	.	.	-97.7
CC1=C(C(=O)Nc2cc(C(=O)N3CCN(c4cccc(C)c4C)CC3)ccc2C)SCCO1	2.2	1.23	0.978	.	.	-22.9
COc1cccc(OC)c1C(=O)N1CCNCC1	2.5	0.859	0.975	.	.	14.1
COCCn1c(=N)c(S(=O)(=O)c2ccc(F)cc2)cc2c(=O)n3ccccc3nc21	7.8	1.17	0.922	.	.	-17.4
O=C(Nc1ccccc1)Nc1cccc(C(F)(F)F)c1	-187.0	1.15	2.87*	1	0.8	-15.4
O=C(Nc1ccc(Cl)cc1)NC1CCCC1Cc1ccco1 (configuration not stated)	-177.9	1.16	2.78*	1.1	-10.3	-16.1
CCC1=NN2C(=N)/C(=C/c3c(C)nn(-c4ccccc4)c3Cl)C(=O)N=C2S1	-8.5	1.06	1.08	0.9	5.4	-6.2
O=C(CN1C(=O)C2CCCCC2C1=O)Nc1ccc(OC(F)F)c(Cl)c1 (configuration not stated)	-5.9	0.804	1.06	.	.	19.6
Cc1cc(C)cc(NC(=S)NCCSc2ccc(Cl)cc2)c1	-128.5	1.02	2.29*	1	-4.1	-2.2
SMILES	mIAP block	hIAP activ	mIAP act	bIAP activator	bIAP inhibitor	hIAP inh
CS(=O)(=O)N1CCN(c2ccccc2NC(=O)Nc2cccc(Cl)c2)CC1	-45.3	1.37	1.45	.	.	-36.9
NC(=O)c1ccsc1NC(=O)CS(=O)(=O)c1ccc(F)cc1	-2.4	0.995	1.02	.	.	0.5
Cc1nn(C(=O)CCC(=O)NCCc2ccccc2)c2ccccc12	4.5	0.869	0.955	.	.	13.1
Clc1ccc(N2N=C(c3cccs3)CC2c2ccco2)cc1 (configuration not stated)	-89.8	0.943	1.9	1.3	-28.0	5.7
CC(C)Sc1nc2sccc2c(=O)n1-c1ccccc1	1.0	1	0.99	.	.	-0.2
O=[N+]([O-])c1cc(-c2ncccn2)cs1	2.7	1.01	0.973	2.5*	-145.5	-1.2
COc1ccc(-c2nn(C)c3sc(C(=O)NCc4ccco4)cc23)cc1OC	-7.9	1.09	1.08	3.5*	-254.0	-8.6
COc1ccc(OC)c(S(=O)(=O)N2CCC(C(=O)Nc3cccc(C(F)(F)F)c3)CC2)c1	-156.3	1.11	2.56*	1	-0.4	-10.8
COc1ccccc1NC(=O)CC(NCc1ccccc1)C(=O)O (configuration not stated)	-2.0	1.03	1.02	2.3*	-134.5	-2.6
O=C(c1cnn2c(C(F)(F)F)cc(-c3ccc(Br)cc3)nc12)N1CCOCC1	.	.	.	1	-1.0	.
O=C(c1ccc2c(c1)OCO2)[C@@H]1[C@@H]2C(=O)N(C3CCCCC3)C(=O)[C@@H]2C2c3ccccc3C=CN21 (some centres not stated)	.	.	.	1	2.2	.
CCN1/C(=C\C=C2\C(=O)N(C)C(=S)N2C)Sc2ccccc21	15.2	0.627	0.848	0.6	35.2	37.3*
Cc1ccc(NC(=O)C2CCN(S(=O)(=O)c3c(C)n[nH]c3C)CC2)c(C)c1	-5.3	1.23	1.05	.	.	-22.6
CC(Cc1cccs1)NC(=S)Nc1ccc(Cl)c(Cl)c1 (configuration not stated)	-103.8	1	2.04*	1.2	-18.5	0.0
CCC1(CC)NC(=O)N(CC(=O)N2CCN(c3ccccc3F)CC2)C1=O	-2.3	0.958	1.02	.	.	4.2
O=C(C1CCCO1)N1CCN(C(=S)Nc2ccc(Cl)cc2)CC1 (configuration not stated)	3.8	0.934	0.962	2.4*	-142.1	6.6
Cc1cccc(-n2ncc3c2CCCC3NC(=O)CCN2CCCO2)c1C (configuration not stated)	-9.1	1.15	1.09	.	.	-15.1
COc1cc2nc(SCC(=O)NCCc3ccccc3)n(Cc3ccco3)c(=O)c2cc1OC	12.4	0.956	0.876	2*	-95.5	4.4
Fc1ccccc1N1CC(c2ccccc2)C(c2cccs2)=N1 (configuration not stated)	-118.6	1.1	2.19*	1.7	-70.4	-10.4
CC1=C(C)C(=O)C(N2CCOCC2)=CC1=O	.	.	.	0.9	13.5	.
CC1CCN(S(=O)(=O)c2ccc3c(c2)CCN3C(=O)C2CCC2)CC1	1.6	0.816	0.984	.	.	18.4
CON(C)S(=O)(=O)NC(=O)C1=C(N2CCCC2)COC1=O	0.4	0.826	0.996	.	.	17.4
CCOC(=O)c1cccnc1SCc1cc(=O)n2ccccc2n1	-3.9	0.982	1.04	0.8	16.5	1.8
